Columns and labels:
Cytotoxicity assay = type: cell-based; conditions: African green monkey, Vero cells
Procedure, shortened: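 Vero cells grown in DMEM with 10% FBS and penicillin/streptomycin, plated at 1 × 10^5 cells/well and grown 24 h. Exposed 48 h to various concentrations of test compound, final DMSO under 0.05% (v/v). MTT solution (2 mg/mL) added for 4 h, supernatant removed, formazan dissolved in DMSO, absorbance read at 550 nm. Viability expressed relative to control wells; CC50 by regression analysis.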

[1] = tested on: porcine epidemic diarrhea virus (PEDV); assay: Cytopathic effect; type: cell-based
Procedure, shortened: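 Vero cells (DMEM, 10% FBS, penicillin/streptomycin) seeded at 1 × 10^5 cells/well and PBS-washed a day later. Near-confluent monolayers were inoculated with PEDV at 0.01 MOI for 2 h, then given DMEM with various concentrations of test compound. After 72 h at 37 °C, 5% CO2, MTT solution (2 mg/mL) was added for 4 h. EC50 came from regression analysis; SI = CC50/EC50.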

SMILES: O=c1cnn([C@@H]2O[C@H](CO)[C@@H](O)[C@H]2O)c(=O)[nH]1 [Compound 6-Azauridine, 6-Azauridine]
- CC50 at 48 h (Cytotoxicity assay): 44.5 ± 6.11 µM
- EC50 ([1]; Porcine epidemic diarrhea virus, Vero, 72 h): 5.58 ± 0.53 µM
- SI ([1]; selective index, SI = CC50/EC50): 7.98 ± 0.37
